Measured values collected from several papers.
Each line is one published result; the experiments were not run side by side.
Target: NUAK family SNF1-like kinase 1 (NUAK1, Homo sapiens, UniProt O60285)

CCN(CC)CCNC(=O)c1c(C)[nH]c(/C=C2\C(=O)Nc3ccc(F)cc32)c1C — remaining signal (cell-free assay; 0.5 µM): 2.75%
CCc1ccccc1C(=O)Nc1n[nH]c2c(C)c(F)c(C3C(C#N)=C(C)N(C)C(C)=C3C#N)cc12 — remaining binding (cell-free assay, competition with immobilised ligand; 1 µM): 33%
O=C(Nc1cnn(-c2csc(C(=O)NC3COC3)c2)c1)Nc1c(F)cccc1Cl — remaining activity (enzyme activity, inhibitor; 5 µM): 95.2%
Cc1nn(CC(F)(F)F)cc1Nc1ncc(Br)c(NCCc2cnc[nH]2)n1 — remaining activity (enzyme activity, inhibitor, radiometric; 1 µM): 13%
COc1cc2c(Nc3ccc(Br)cc3F)ncnc2cc1OCC1CCN(C)CC1 — remaining signal (cell-free assay; 0.5 µM): 92.7%
CN(C)C1CCN(CC#Cc2nn(C3CCCC3)c3nc(NCc4ccccc4)ncc23)C1 (centres unmarked) — inhibition (enzyme activity, inhibitor, FRET; 1 µM): 10%
Cc1ccc(Nc2nccc(N(C)c3ccc4c(C)n(C)nc4c3)n2)cc1S(N)(=O)=O — inhibition (enzyme activity, inhibitor; 10 µM): 76%
O=C1NC(c2ccccn2)Sc2ccccc21 (centres unmarked) — remaining binding (cell-free assay, competition with immobilised ligand; 1 µM): 95%
Cc1nn(CC(F)(F)F)cc1Nc1nccc(NCc2ccc(S(N)(=O)=O)cc2)n1 — remaining activity (enzyme activity, inhibitor, radiometric; 1 µM): 94%
CNC(=O)c1cc(Oc2ccc(NC(=O)Nc3ccc(Cl)c(C(F)(F)F)c3)cc2)ccn1 — inhibition (enzyme activity, inhibitor; 0.3 µM): -3%
N#Cc1ccc(Nc2ccc3[nH]c(=O)[nH]c3c2)c(Cl)c1 — remaining binding (cell-free assay, competition with immobilised ligand; 1 µM): 100%
CCCS(=O)(=O)Nc1ccc(F)c(C(=O)c2c[nH]c3ncc(-c4ccc(Cl)cc4)cc23)c1F — inhibition (enzyme activity, inhibitor; 1 µM): < 20%
CC(=O)Nc1c(C(C)=O)c(=O)n(C)c2nc(-c3ccc(Cl)cc3Cl)c(-c3ccc(Cl)cc3)cc12 — remaining binding (cell-free assay, competition with immobilised ligand; 1 µM): 100%
NS(=O)(=O)c1ccc(CNc2ccnc(Nc3cccc(NC(=O)N4CCCC4)c3)n2)cc1 — remaining activity (enzyme activity, inhibitor, radiometric; 1 µM): 78%
CO[C@@H](C)c1c(Nc2ccc([C@H](N(C)C(=O)C3CCS(=O)(=O)CC3)C(F)(F)F)cc2)cnc2cc(Cl)nn12 — remaining binding (cell-free assay, competition with immobilised ligand; 1 µM): 98%
c1cc(CN2CCOCC2)cc(Nc2ncc(C3CC3)c(NCCc3c[nH]cn3)n2)c1 — remaining activity (enzyme activity, inhibitor, radiometric; 1 µM): 6%
c1ccc(N2CCN(Cc3nc4ccccc4[nH]3)CC2)nc1 — remaining binding (binding, competition with immobilised ligand; 1 µM): 89%
Brc1cnc(Nc2cccc(CN3CCOCC3)c2)nc1NCCc1c[nH]cn1 — remaining activity (enzyme activity, inhibitor, radiometric; 1 µM): 1%
CNCc1ccccc1-c1csc([C@@H](C)Nc2nc(C)nc3cc(OC)c(OC)cc23)c1 — remaining binding (cell-free assay, competition with immobilised ligand; 1 µM): 97%
CC/C(=N\NC(=O)NCc1cccc(O)c1)c1ccc(O)c(C)c1O — inhibition (enzyme activity, inhibitor; 0.1 µM): -2.5%
O=C(NCCCNc1nc(Nc2cccc(NC(=O)N3CCCC3)c2)ncc1I)c1cccs1 — remaining activity (enzyme activity, inhibitor, radiometric; 1 µM): 2%
C=CC(=O)Nc1cc(Nc2nccc(Nc3cc(Cl)c(F)cc3C(C)(C)O)n2)c(OC)cc1N1CC[C@@H](N(C)C)C1 — inhibition (enzyme activity, inhibitor; 1 µM): 17%
Cc1nn(CC(F)(F)F)cc1Nc1ncc(Br)c(NCc2ccc(S(N)(=O)=O)cc2)n1 — remaining activity (enzyme activity, inhibitor, radiometric; 1 µM): 58%
C#Cc1cccc(Nc2ncnc3cc(OCCOC)c(OCCOC)cc23)c1 — remaining signal (cell-free assay; 0.5 µM): 98%
O=C(NCCCNc1nc(Nc2cccc(CN3CCOCC3)c2)ncc1C1CC1)C1CCC1 — remaining activity (enzyme activity, inhibitor, radiometric; 1 µM): 31%
NS(=O)(=O)c1cc(NC(=O)C2(c3ccccc3Cl)CC2)ccc1Oc1cccc(Cl)c1 — remaining binding (cell-free assay, competition with immobilised ligand; 1 µM): 95%
